The source made the active and inactive calls. No cut-off for these calls is given here.

The test system of data set [1] is Mus musculus. Description: Reduction of PTEN level in ip dosed BALB/c mouse liver at 37 mg/kg by Western blot analysis. More on the design: dose 37 mg/kg. Type of data set: functional, organism-based. (In western blotting, separated proteins are transferred to a membrane and probed.)
The subject of data set [2] is Mus musculus. Kind of data set: Hepatotoxicity in BALB/c mouse assessed as increase in liver ALT level at 0.5 mg/kg, ip administered twice a week for 3 weeks measured after 72 hrs of last dose. The data set is classed as toxicity, organism-based. More on the design: dose 0.5 mg/kg, route intraperitoneal. The settings on record: in vivo. The gist of the method: (§1)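 Male Balb/c mice, 6 weeks old, dosed ip twice weekly for 3 weeks at 0.5, 1.5, 4.7 and 15 mg/kg (two ASOs) or 0.7, 2.3, 7.2 and 23 mg/kg (MOE control); sacrificed 72 h after last dose; ALT, liver PTEN mRNA, liver and spleen weights and body weight gain assessed; ED50 derived; errors as sd.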

The subject of data set [3] is Mus musculus. Kind of data set: Hepatotoxicity in BALB/c mouse assessed as increase in liver ALT level at 0.7 mg/kg, ip administered twice a week for 3 weeks measured after 72 hrs of last dose. Type of data set: toxicity, organism-based. More on the design: dose 0.7 mg/kg, route intraperitoneal. The settings on record: in vivo. The gist of the method:
as §1

In data set [4] the test system is Mus musculus. Description: Hepatotoxicity in BALB/c mouse assessed as increase in liver ALT level at 60 mg/kg, ip after 72 hrs. The data set is classed as toxicity, organism-based. On the set-up: dose 60 mg/kg, route intraperitoneal. To be noted: in vivo.
Data set [5] concerns Mus musculus. Description: Toxicity in BALB/c mouse assessed as reduction in body weight at 4.7 mg/kg, ip administered twice a week for 3 weeks measured after 72 hrs of last dose. The settings on record: in vivo. On the set-up: dose 4.7 mg/kg, route intraperitoneal. Type of data set: organism-based. The gist of the method: as §1
For data set [6], the system named is Mus musculus. Kind of data set: Hepatotoxicity in BALB/c mouse assessed as increase in liver ALT level at 15 mg/kg, ip administered twice a week for 3 weeks measured after 72 hrs of last dose. Type of data set: toxicity, organism-based. More on the design: dose 15 mg/kg, route intraperitoneal. To be noted: in vivo. A digest of the protocol: as §1
Data set [7] has as its system Mus musculus. Kind of data set: Reduction of PTEN mRNA level in ip dosed BALB/c mouse liver after 72 hrs. Type of data set: functional.
For data set [8], the system named is Mus musculus. Kind of data set: Toxicity in BALB/c mouse assessed as reduction in body weight at 1.5 mg/kg, ip administered twice a week for 3 weeks measured after 72 hrs of last dose. The data set is classed as organism-based. More on the design: dose 1.5 mg/kg, route intraperitoneal. The settings on record: in vivo. A digest of the protocol:
as §1

The subject of data set [9] is Mus musculus. Kind of data set: Reduction of PTEN mRNA level in BALB/c mouse liver at 37 mg/kg, ip after 72 hrs. Type of data set: functional, organism-based. More on the design: dose 37 mg/kg.
The subject of data set [10] is Mus musculus. Kind of data set: Toxicity in BALB/c mouse assessed as reduction in body weight at 15 mg/kg, ip administered twice a week for 3 weeks measured after 72 hrs of last dose. Type of data set: organism-based. On the set-up: dose 15 mg/kg, route intraperitoneal. To be noted: in vivo. A digest of the protocol:
as §1

The species entered for data set [11] is Mus musculus. Kind of data set: Binding affinity to mouse PTEN mRNA assessed as melting temperature. A digest of the protocol:
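Tm of ASO–RNA duplex, i.e. melting temperature of the ASO hybridised to its complementary RNA.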

The test system of data set [12] is Mus musculus. Description: Hepatotoxicity in BALB/c mouse assessed as increase in liver ALT level at 23 mg/kg, ip administered twice a week for 3 weeks measured after 72 hrs of last dose. The data set is classed as toxicity, organism-based. To be noted: in vivo. On the set-up: dose 23 mg/kg, route intraperitoneal. The gist of the method:
as §1

In data set [13] the test system is Mus musculus. Description: Hepatotoxicity in BALB/c mouse assessed as increase in liver ALT level at 4.7 mg/kg, ip administered twice a week for 3 weeks measured after 72 hrs of last dose. On the set-up: dose 4.7 mg/kg, route intraperitoneal. The data set is classed as toxicity, organism-based. The settings on record: in vivo. A digest of the protocol:
as §1

For data set [14], the system named is Mus musculus. Description: Toxicity in BALB/c mouse assessed as reduction in body weight at 0.5 mg/kg, ip administered twice a week for 3 weeks measured after 72 hrs of last dose. On the set-up: dose 0.5 mg/kg, route intraperitoneal. The settings on record: in vivo. The data set is classed as organism-based. The gist of the method: as §1
Data set [15] deals with Mus musculus. Kind of data set: Reduction of PTEN mRNA level in ip dosed BALB/c mouse liver administered twice a week for 3 weeks measured after 72 hrs of last dose. The data set is classed as functional. The gist of the method: as §1
Another data set has as its system bEND. Description: Reduction in mouse PTEN mRNA level expressed in mouse bEND cells. Type of data set: functional, cell-based. The gist of the method:
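bEND mouse brain endothelial cells transfected with ASO using lipofectin; PTEN mRNA reduction measured over a dose range; IC50 taken from dose-response curves.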

Data set [16] deals with Mus musculus. Description: Reduction of PTEN mRNA level in BALB/c mouse liver at 60 mg/kg, ip after 72 hrs. On the set-up: dose 60 mg/kg. The data set is classed as functional, organism-based.
For data set [17], the system named is Mus musculus. Kind of data set: Hepatotoxicity in BALB/c mouse assessed as increase in liver ALT level at 1.5 mg/kg, ip administered twice a week for 3 weeks measured after 72 hrs of last dose. On the set-up: dose 1.5 mg/kg, route intraperitoneal. The settings on record: in vivo. The data set is classed as toxicity, organism-based. A digest of the protocol: as §1

In data set [18] the test system is Mus musculus. Description: Hepatotoxicity in BALB/c mouse assessed as increase in liver ALT level at 7.2 mg/kg, ip administered twice a week for 3 weeks measured after 72 hrs of last dose. The settings on record: in vivo. The data set is classed as toxicity, organism-based. More on the design: dose 7.2 mg/kg, route intraperitoneal. A digest of the protocol:
as §1

The test system of data set [19] is Mus musculus. Kind of data set: Hepatotoxicity in BALB/c mouse assessed as increase in liver ALT level at 2.3 mg/kg, ip administered twice a week for 3 weeks measured after 72 hrs of last dose. Type of data set: toxicity, organism-based. More on the design: dose 2.3 mg/kg, route intraperitoneal. The settings on record: in vivo. The gist of the method:
as §1

One may read the ED50 as the midpoint of the dose-response relation. Low readings indicate greater potency, high ones weaker potency. For orientation: IC50 means the midpoint of a concentration-inhibition curve. Read a high IC50 as weaker potency in that assay. Turning to `COCCO[C@@H]1[C@H](O)[C@@H](COP(O)(=S)O[C@H]2[C@@H](OCCOC)[C@H](n3cc(C)c(=O)[nH]c3=O)O[C@@H]2COP(O)(=S)O[C@H]2[C@@H](OCCOC)[C@H](n3cnc4c(=O)[nH]c(N)nc43)O[C@@H]2COP(O)(=S)O[C@H]2[C@@H](OCCOC)[C@H](n3cc(C)c(N)nc3=O)O[C@@H]2COP(O)(=S)O[C@H]2[C@@H](OCCOC)[C@H](n3cc(C)c(=O)[nH]c3=O)O[C@@H]2COP(O)(=S)O[C@H]2[C@@H](O)[C@H](n3cnc4c(N)ncnc43)O[C@@H]2COP(O)(=S)O[C@H]2[C@@H](O)[C@H](n3cnc4c(=O)[nH]c(N)nc43)O[C@@H]2COP(O)(=S)O[C@H]2[C@@H](O)[C@H](n3cc(C)c(N)nc3=O)O[C@@H]2COP(O)(=S)O[C@H]2[C@@H](O)[C@H](n3cc(C)c(N)nc3=O)O[C@@H]2COP(O)(=S)O[C@H]2C[C@H](n3cc(C)c(=O)[nH]c3=O)O[C@@H]2COP(O)(=S)O[C@H]2[C@@H](O)[C@H](n3cc(C)c(N)nc3=O)O[C@@H]2COP(O)(=S)O[C@H]2C[C@H](n3cc(C)c(=O)[nH]c3=O)O[C@@H]2COP(O)(=S)O[C@H]2[C@@H](O)[C@H](n3cnc4c(=O)[nH]c(N)nc43)O[C@@H]2COP(O)(=S)O[C@H]2[C@@H](O)[C@H](n3cnc4c(=O)[nH]c(N)nc43)O[C@@H]2COP(O)(=S)O[C@H]2[C@@H](O)[C@H](n3cnc4c(N)ncnc43)O[C@@H]2COP(O)(=S)O[C@H]2[C@@H](OCCOC)[C@H](n3cc(C)c(=O)[nH]c3=O)O[C@@H]2COP(O)(=S)O[C@H]2[C@@H](OCCOC)[C@H](n3cc(C)c(=O)[nH]c3=O)O[C@@H]2COP(O)(=S)O[C@H]2[C@@H](OCCOC)[C@H](n3cc(C)c(=O)[nH]c3=O)O[C@@H]2COP(O)(=S)O[C@H]2[C@@H](OCCOC)[C@H](n3cnc4c(=O)[nH]c(N)nc43)O[C@@H]2COP(O)(=S)O[C@H]2[C@@H](OCCOC)[C@H](n3cnc4c(N)ncnc43)O[C@@H]2CO)O[C@H]1n1cc(C)c(N)nc1=O` (stereo not given in full), the outcome in the data set on Mus musculus [1], in the data set on Mus musculus [9] and in the data set with Mus musculus [16] was Active. Further, the Activity entry in the data set with Mus musculus [2], with Mus musculus [3], in the data set on Mus musculus [4], with Mus musculus [5], in the data set on Mus musculus [6] and with Mus musculus [8] was “Non-toxic” in each case. In addition, the Activity result in the data set on Mus musculus [10], in the data set with Mus musculus [12], in the data set on Mus musculus [13], with Mus musculus [14], in the data set with Mus musculus [17] and in the data set on Mus musculus [18] was “Non-toxic” each time. The Activity entry with Mus musculus [19] is listed as “Non-toxic”. In addition, the ED50 in the data set on Mus musculus [7] was 36 mg/kg; with Mus musculus [15] it was 9.5 mg/kg. In addition, the Tm in the data set filed under Mus musculus [11] is 67.9 °C. In the data set with bEND, this molecule displayed an IC50 of 6.2 nM.

(Values after ChEMBL document CHEMBL1140861, “Short antisense oligonucleotides with novel 2'-4' conformationaly restricted nucleoside analogues show improved potency without increased toxicity in animals” (J Med Chem, 2009).)
